How the values were obtained:
[1] = system: RAW264.7; experiment: (§1) Cytotoxicity against mouse RAW264.7 cells assessed as cell viability at 40 uM by MTT assay; format: cell-based; conditions: raw264.7, 40 µM
[2] = system: RAW264.7; experiment: Anti-inflammatory activity in mouse RAW264.7 cells assessed as inhibition of lipopolysaccharide-induced nitric oxide production at 80 uM incubated for 24 hrs by Griess reagent based assay; format: functional; conditions: RAW264.7, 24 h
[3] = system: RAW264.7; experiment: Anti-inflammatory activity in mouse RAW264.7 cells assessed as inhibition of lipopolysaccharide-induced nitric oxide production incubated for 24 hrs by Griess reagent based assay; format: functional, cell-based; conditions: RAW264.7, 24 h
In short: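 LPS-stimulated RAW 264.7 macrophages; NO production read by Griess assay; inhibition expressed as IC50 (μM).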

[4] = as §1; format: cell-based; conditions: RAW264.7 cells, read-out: Activity

Structure (SMILES)	Activity [1]	inhibition at 80 µM [2] [%]	IC50 [3] [µM]	viability at 40 µM [4] [%]
C[C@@H]1[C@@H]2C[C@@]3(CC[C@]4(C)[C@@H]5[C@@H]3[C@]1(C)O[C@]5(O)C[C@@H]1[C@@]3(C)C[C@@H](O)[C@@H](O)C(C)(C)[C@@H]3CC[C@]14C)C(=O)O2	Non-toxic	< 50		
CC1(C)[C@@H]2C[C@@]3(CC[C@]4(C)[C@@H]5[C@@H]3[C@@H]1O[C@]5(O)C[C@@H]1[C@@]3(C)C[C@@H](O)[C@@H](O)C(C)(C)[C@@H]3CC[C@]14C)C(=O)O2	Non-toxic	< 50		
C[C@H]1[C@H](C)CC[C@@]23CC[C@]4(C)[C@](OC2=O)([C@H](O)C[C@@H]2[C@@]5(C)C[C@@H](O)[C@@H](O)C(C)(C)[C@@H]5CC[C@]24C)[C@H]13	Non-toxic		34	
C[C@H]1[C@H](C)CC[C@@]23CC[C@@]4(C)[C@]5(C)CC[C@H]6C(C)(C)[C@H](O)[C@H](O)C[C@]6(C)[C@H]5CC(=O)[C@]4(OC2=O)[C@H]13	Non-toxic	< 50		
CC1(C)CC[C@@]23CC[C@@]4(C)[C@]5(C)CC[C@H]6C(C)(C)[C@H](O)[C@H](O)C[C@]6(C)[C@H]5CC(=O)[C@]4(OC2=O)[C@@H]3C1				< 70
CC1(C)[C@H](O)[C@H](O)C[C@]2(C)[C@H]3CC=C4[C@@H]5C[C@](C)(CO)CC[C@]5(C(=O)O)CC[C@@]4(C)[C@]3(C)CC[C@@H]12	Non-toxic	< 50		
C=C1CC[C@]2(C(=O)O)CC[C@]3(C)C(=CC[C@@H]4[C@@]5(C)C[C@@H](O)[C@@H](O)C(C)(C)[C@@H]5CC[C@]43C)[C@@H]2[C@H]1C	Non-toxic		26.1	
CC1(C)CC[C@]2(C(=O)O)CC[C@]3(C)C(=CC[C@@H]4[C@@]5(C)C[C@@H](O)[C@@H](O)[C@](C)(CO)[C@@H]5CC[C@]43C)[C@@H]2C1	Non-toxic		40.5	
CC1(C)CC[C@]2(C(=O)O)CC[C@]3(C)C(=CC[C@@H]4[C@@]5(C)C[C@@H](O)[C@@H](O)C(C)(C)[C@@H]5CC[C@]43C)[C@@H]2C1	Non-toxic		27.7	
C[C@H]1[C@H](C)CC[C@]2(C(=O)O)CC[C@]3(C)C(=CC[C@@H]4[C@@]5(C)C[C@@H](O)[C@H](O)C(C)(C)[C@@H]5CC[C@]43C)[C@H]12 [COROSOLIC ACID]				< 70
C[C@@H]1CC[C@]2(C(=O)O)CC[C@]3(C)C(=CC[C@@H]4[C@@]5(C)C[C@@H](O)[C@@H](O)C(C)(C)[C@@H]5CC[C@]43C)[C@@H]2[C@]1(C)O [EUSCAPHIC ACID]	Non-toxic	< 50		
C[C@H]1[C@H](C)CC[C@]2(C(=O)O)CC[C@]3(C)C(=CC[C@@H]4[C@@]5(C)C[C@@H](O)[C@@H](O)C(C)(C)[C@@H]5CC[C@]43C)[C@H]12 [PYGENIC ACID A]				< 70
O=c1c(O)c(-c2ccc(O)c(O)c2)oc2cc(O)cc(O)c12 [QUERCETIN]			16.6	
C[C@@H]1CC[C@]2(C(=O)O)CC[C@]3(C)C(=CC[C@@H]4[C@@]5(C)C[C@@H](O)[C@H](O)C(C)(C)[C@@H]5CC[C@]43C)[C@@H]2[C@]1(C)O [TOMENTIC ACID]	Non-toxic		24.9	
C[C@H]1[C@H](C)CC[C@]2(C(=O)O)CC[C@]3(C)C(=CC[C@@H]4[C@@]5(C)CC[C@H](O)C(C)(C)[C@@H]5CC[C@]43C)[C@H]12 [URSOLIC ACID]				< 70

From ChEMBL document CHEMBL3352517, “Anti-inflammatory ursane- and oleanane-type triterpenoids from Vitex negundo var. cannabifolia” (J Nat Prod, 2014)
